Experimental data from ChEMBL document CHEMBL3232831, “Synthetic indole and melatonin derivatives exhibit antimalarial activity on the cell cycle of the human malaria parasite Plasmodium falciparum” (Eur J Med Chem, 2014).

Tests used:
Plasmodium falciparum [1] = test: Antiplasmodial activity against Plasmodium falciparum 3D7 infected in erythrocytes assessed as parasitemia level at 500 nM after 48 hrs by YOYO-1 staining-based flow cytometry relative to control; format: functional
Procedure, shortened: (§1)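 P. falciparum 3D7 in O+ human erythrocytes, RPMI-1640 with 10% O+ human serum, 92% N2/5% CO2/3% O2. Infected cells exposed 48 h at a single concentration. Then fixed in 2% paraformaldehyde/PBS for 24 h, permeabilized with 0.1% Triton X-100 and stained with 5 nM YOYO-1 for 30 min at 37 °C. Read on 10⁵ cells by flow cytometry. Parasitemia expressed versus solvent control; ≥3 independent experiments, one-way ANOVA with Dunnett's test.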

Plasmodium falciparum [2] = test: Antiplasmodial activity against asynchronous culture of Plasmodium falciparum 3D7 infected in erythrocytes assessed as reduction of melatonin-induced increase in parasitemia level at 500 nM after 48 hrs by YOYO-1 staining-based flow cytometry (reference value: 23.5 +/- 6.8 %); format: functional; design: scale not given: the % may be the effect or the level left
Plasmodium falciparum [3] = test: Antiplasmodial activity against ring stage synchronized Plasmodium falciparum 3D7 infected in erythrocytes assessed as parasitemia level after 48 hrs by flow cytometry relative to control; format: functional, organism-based; settings: 3D7, 48 h
Procedure, shortened: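 3D7 culture was synchronized (Lambros) and infected erythrocytes were dosed at ring stage with 10 concentrations from 5 nM to 100 μM for 48 h. Parasitemia was read by YOYO-1 flow cytometry as in the single-dose assay. IC50 was obtained from sigmoid dose–response fits; ≥3 independent experiments.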

Plasmodium falciparum [4] = test: Antiplasmodial activity against Plasmodium falciparum 3D7 infected in erythrocytes assessed as parasitemia level at 100 nM after 48 hrs by YOYO-1 staining-based flow cytometry relative to control; format: functional; procedure, shortened: as §1

Compound	Activity (Plasmodium falciparum [1]) [%]	Activity (Plasmodium falciparum [2]) [%]	IC50 (Plasmodium falciparum [3]) [µM]	Activity (Plasmodium falciparum [4]) [%]
COC(=O)NCCc1c[nH]c2ccccc12	11.7	10.9	–	–
CCCCCC(=O)NCCc1c[nH]c2ccccc12	6	6.9	–	–
CC(=O)NCCc1c[nH]c2ccccc12 [NB-ACETYLTRYPTAMINE]	12.9	11.3	–	–
COC(=O)NCCc1c[nH]c2ccc(OC)cc12	10	14.5	–	–
CCCC(=O)NCCc1c[nH]c2ccccc12	9.2	11	–	–
C[C@H]1Cc2c([nH]c3cc(Cl)c(F)cc23)[C@@]2(N1)C(=O)Nc1ccc(Cl)cc12 [CIPARGAMIN]	–	–	0.01	–
CCCCCC(=O)NCCc1c[nH]c2ccc(OC)cc12	7.8	8.6	19.1	–
COc1ccc2[nH]cc(CCN)c2c1 [5-METHOXYTRYPTAMINE]	19.7	14.1	–	–
CCCC(=O)NCCc1c[nH]c2ccc(OC)cc12	8	8.8	19.2	–
COc1ccc2[nH]cc(CCNC(C)=O)c2c1 [MELATONIN]	–	23.5	–	21.9
COc1ccc2[nH]cc(CCNC(=O)c3ccccc3)c2c1	10.8	9.1	2.93	–
